The results in this text go back to ChEMBL document CHEMBL1129791, “Antipsoriatic anthrones with modulated redox properties. 3. 10-thio-substituted 1,8-dihydroxy-9(10H)-anthracenones as inhibitors of keratinocyte growth, 5-lipoxygenase, and the formation of 12(S)-HETE in mouse epidermis” (J Med Chem, 1996).

The test system of data set [1] is HaCaT. In words: Tested for antiproliferative activity against HaCaT cells. The data set is classed as functional, cell-based. The settings on record: Homo sapiens. In outline:
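HaCaT keratinocytes treated for 48 h. Dispersed cells counted by phase-contrast microscopy. Inhibition = (1 − test/control) × 100, using test N = 3 and control N = 6-8.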

In data set [2] the target is T1, Polyunsaturated fatty acid lipoxygenase ALOX12 (Mus musculus, UniProt P39655).
T1 sequence (P39655 whole entry): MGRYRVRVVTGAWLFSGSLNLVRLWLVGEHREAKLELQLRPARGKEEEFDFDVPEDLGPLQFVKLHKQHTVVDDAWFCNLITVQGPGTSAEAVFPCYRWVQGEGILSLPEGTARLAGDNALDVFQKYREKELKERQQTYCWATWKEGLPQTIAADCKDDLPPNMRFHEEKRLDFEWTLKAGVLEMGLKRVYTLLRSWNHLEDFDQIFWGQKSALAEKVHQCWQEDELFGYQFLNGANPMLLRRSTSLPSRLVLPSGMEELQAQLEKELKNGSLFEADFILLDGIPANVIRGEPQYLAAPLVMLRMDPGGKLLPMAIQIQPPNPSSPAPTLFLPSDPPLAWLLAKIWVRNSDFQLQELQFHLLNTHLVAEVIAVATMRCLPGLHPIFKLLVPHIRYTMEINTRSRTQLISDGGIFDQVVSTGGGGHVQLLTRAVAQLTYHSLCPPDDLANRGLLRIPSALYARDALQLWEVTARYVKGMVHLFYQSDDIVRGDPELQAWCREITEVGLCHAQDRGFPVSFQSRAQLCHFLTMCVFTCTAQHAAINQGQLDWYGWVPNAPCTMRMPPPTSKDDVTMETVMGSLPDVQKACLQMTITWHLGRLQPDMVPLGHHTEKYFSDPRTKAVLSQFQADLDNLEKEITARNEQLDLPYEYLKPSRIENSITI
The experiment in a line: Tested for inhibition of 12-LO (12-lipoxygenase) as an inhibitor of 12(S)-HETE biosynthesis in mouse epidermal homogenates.

The nature of data set [3]: Deoxyribose degradation (DD) as umol of malondialdehyde/mmol of deoxyribose released by 75 uM. It counts as functional. The procedure, abridged: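 Deoxyribose degradation run in 30 mM KH2PO4-KOH buffer, pH 7.4, with 75 µM compound. Incubated 2 h at 37 °C in shaking water bath. TBA-reactive material read at 532 nm and expressed as µmol malondialdehyde per mmol deoxyribose.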

Data set [4] has as its target T2, Arachidonate 5-lipoxygenase (Bos taurus, UniProt Q9BEG3).
T2 sequence (Q9BEG3 whole entry): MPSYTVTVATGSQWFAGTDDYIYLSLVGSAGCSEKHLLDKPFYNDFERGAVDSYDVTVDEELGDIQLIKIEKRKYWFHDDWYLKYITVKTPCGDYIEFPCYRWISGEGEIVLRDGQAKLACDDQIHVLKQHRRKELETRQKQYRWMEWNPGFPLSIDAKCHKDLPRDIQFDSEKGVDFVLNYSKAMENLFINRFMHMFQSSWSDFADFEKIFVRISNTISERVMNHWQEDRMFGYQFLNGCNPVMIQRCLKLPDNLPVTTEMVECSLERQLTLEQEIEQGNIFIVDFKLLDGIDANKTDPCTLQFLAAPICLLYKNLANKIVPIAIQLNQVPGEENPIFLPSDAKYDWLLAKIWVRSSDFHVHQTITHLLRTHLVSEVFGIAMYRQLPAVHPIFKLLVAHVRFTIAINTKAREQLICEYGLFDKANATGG
The experiment in a line: Tested for inhibition of 5-lipoxygenase as inhibition of 5-HETE and LTB4 biosynthesis in bovine PMNL.

A short description of data set [5]: Acidity constant in aqueous solution was determined. The data set is classed as ADME. The procedure, abridged:
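UV absorption spectra recorded in buffer solutions spanning pH 2.5–12.0, with measured pH values corrected where needed. Absorbance at pH 2.5 was taken as the neutral species and at pH 12.0 as the fully deprotonated species. pKa was obtained from titration curves of absorbance at suitable wavelengths.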

A short description of data set [6]: Half life in ethanol at 25 degrees celsius was determined. It counts as ADME.
Data set [7] is described as follows: Half life in DMSO at 25 degrees celsius was determined. The data set is classed as ADME.
The test system of data set [8] is HaCaT. In words: Compound was tested for activity of LDH(mU) release in HaCat cells after treatment with 2 uM compound. It counts as functional, Homo sapiens. In outline: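 Human HaCaT keratinocytes exposed to 2 µM compound for 4 h at 37 °C. Extracellular LDH measured by UV method with pyruvate and NADH, expressed as mU/mL. Vehicle controls run in parallel; N = 3.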

Data set [9] is described as follows: half life in DMSO at 25 degrees celsius. It counts as ADME.
Data set [10] can be described thus: half life in ethanol at 25 degrees celsius. The data set is classed as ADME.

Molecules are shown by their SMILES.

As to `COc1ccccc1SC1c2cccc(O)c2C(=O)c2c(O)cccc21`, the IC50 came out at 4.2 µM in the data set on HaCaT [1], 3 µM in [2] and 6 µM in [4]. Besides, the DD in [3] amounted to 4.33.
Regarding `COc1cccc(SC2c3cccc(O)c3C(=O)c3c(O)cccc32)c1`, the half-inhibitory concentration (IC50) with HaCaT [1] stood at 1.8 µM; in data set [2] it was 30 µM. Moreover, the DD in [3] turned out to be 4.29.
In the data set with HaCaT [1], `O=C1c2c(O)cccc2C(SCCCc2ccccc2)c2cccc(O)c21` displayed an IC50 above 5 µM. In addition, in [3], the DD came to 2.71.
In [5], `O=C1c2c(O)cccc2C(Sc2ccccc2)c2cccc(O)c21` showed a pKa of 5.4. The half-inhibitory concentration (IC50) in the data set on HaCaT [1] was 3.7 µM; in data set [2] it was 30 µM; in data set [4], 8 µM. Also, the DD in [3] was found to be 4.13. Further, the figures for the half-life in [6] and in data set [7] were 12 h and 28 h, respectively.
Turning to `O=C1c2c(O)cccc2C(Sc2ccc(O)cc2)c2cccc(O)c21`, in data set [5], the pKa worked out at 6.2. This compound also registered an LDH in the data set with HaCaT [8] of 148 mU/mL. Also, the half-maximal inhibitory concentration (IC50) worked out at 0.1 µM with HaCaT [1], 3 µM in data set [2] and 2 µM in data set [4]. Also, in data set [3], the DD turned out to be 3.61. Further, the half-life in data set [6] was 34 h; in [7], 55 h.
For the compound `CCOC(=O)CSC1c2cccc(O)c2C(=O)c2c(O)cccc21`, the half-inhibitory concentration (IC50) with HaCaT [1] is 4.5 µM; in data set [2], above 30 µM; in [4], above 30 µM. Also, in data set [3], the DD was found to be 4.51.
`COc1ccc(CSC2c3cccc(O)c3C(=O)c3c(O)cccc32)cc1`: in data set [5], the pKa is 6.1. Also, the values for the half-inhibitory concentration (IC50) (in the data set on HaCaT [1]; in data set [2]; in [4]) were 3 µM, 30 µM and above 30 µM, respectively. Moreover, in [3], the DD was 5.01. Also, the half-life in [6] is 5 h; in data set [7] it was 23 h.
In turn, `Nc1ccccc1SC1c2cccc(O)c2C(=O)c2c(O)cccc21` displayed a pKa in [5] of 8.4. The compound further gave an LDH in the data set on HaCaT [8] of 255 mU/mL. The results for the IC50 (in the data set on HaCaT [1]; in data set [2]; in data set [4]) were 0.1 µM, 6 µM and 2 µM, respectively. The DD in data set [3] worked out at 4.76. The half-life in data set [6] is 20 h; in data set [7], 26 h.
In turn, `COc1ccc(SC2c3cccc(O)c3C(=O)c3c(O)cccc32)cc1` came in with a pKa in [5] of 7.9. Further, the LDH in the data set on HaCaT [8] is 137 mU/mL. Moreover, the IC50 in the data set with HaCaT [1] was found to be 1.7 µM; in [2], 30 µM; in [4], 3 µM. Moreover, in data set [3], the DD turned out to be 1.59. Moreover, the results for the half-life in [6] and in [7] were 21 h and 32 h, respectively.
`O=C1c2c(O)cccc2C(SCCCS)c2cccc(O)c21` had an LDH with HaCaT [8] of 369 mU/mL. Further, the IC50 was 0.8 µM in the data set on HaCaT [1], 30 µM in data set [2] and above 30 µM in data set [4]. The DD in [3] is 4.09.
In turn, `CCOC(=O)CCSC1c2cccc(O)c2C(=O)c2c(O)cccc21` yielded an LDH in the data set with HaCaT [8] of 124 mU/mL. Moreover, the IC50 was 1.6 µM with HaCaT [1], 30 µM in [2] and above 30 µM in [4]. The DD in data set [3] turned out to be 5.52.
`NC(CSC1c2cccc(O)c2C(=O)c2c(O)cccc21)C(=O)O` (stereo not given): the results for the IC50 (in the data set with HaCaT [1]; in data set [2]; in data set [4]) were above 5 µM, 30 µM and above 30 µM, respectively. In addition, the DD in data set [3] was determined as 2.33.
Turning to `CCCCOC(=O)CSC1c2cccc(O)c2C(=O)c2c(O)cccc21`, the IC50 was 2.1 µM with HaCaT [1], 30 µM in [2] and above 30 µM in data set [4]. Also, in data set [3], the DD amounted to 4.19.
The matching figures for `CC(SC1c2cccc(O)c2C(=O)c2c(O)cccc21)C(=O)O` (stereo not given): 0.2 µM, 15 µM, above 30 µM and 9.34.
As for `O=C(O)CSC1c2cccc(O)c2C(=O)c2c(O)cccc21`, the IC50 with HaCaT [1] is above 5 µM; in data set [2] it was 30 µM; in data set [4], above 30 µM. Also, in data set [3], the DD was determined as 6.12.
As to `COC(=O)CSC1c2cccc(O)c2C(=O)c2c(O)cccc21`, the IC50 is 1.9 µM in the data set on HaCaT [1], above 30 µM in [2] and 13 µM in data set [4]. In addition, the DD in data set [3] stood at 4.89.
The matching figures for `CCSC1c2cccc(O)c2C(=O)c2c(O)cccc21`: 1.4 µM, above 30 µM, above 30 µM and 4.23.
The compound `CCCSC1c2cccc(O)c2C(=O)c2c(O)cccc21` gave an LDH with HaCaT [8] of 117 mU/mL. Also, the half-maximal inhibitory concentration (IC50) in the data set on HaCaT [1] is 1.2 µM; in [2], above 30 µM; in data set [4] it was above 30 µM. Besides, the DD in [3] worked out at 2.81.
As for `O=C1c2c(O)cccc2C(SCc2ccccc2)c2cccc(O)c21`, the half-maximal inhibitory concentration (IC50) in the data set on HaCaT [1] is 1.4 µM; in data set [2], 30 µM; in [4], above 30 µM. The DD in [3] is 3.74.
With `O=C(O)CCSC1c2cccc(O)c2C(=O)c2c(O)cccc21`, the figures for the IC50 (in the data set with HaCaT [1]; in [2]; in [4]) were 1.9 µM, 30 µM and 2 µM, respectively. Moreover, the DD in data set [3] is 6.34.
In the case of `O=C1c2c(O)cccc2C(SCC(O)CO)c2cccc(O)c21` (stereo not given), the IC50 in the data set on HaCaT [1] is 1.7 µM; in [2] it was above 30 µM; in [4], 9 µM. Moreover, the DD in [3] worked out at 2.45.
Turning to `Nc1ccc(SC2c3cccc(O)c3C(=O)c3c(O)cccc32)cc1`, the LDH in the data set with HaCaT [8] stood at 184 mU/mL. Also, the IC50 in the data set with HaCaT [1] is 0.9 µM; in data set [2], above 30 µM; in [4], 7 µM. Besides, the DD in [3] was 1.49.
In the data set with HaCaT [8], `O=C1c2c(O)cccc2C(SCCO)c2cccc(O)c21` gave an LDH of 136 mU/mL. Besides, the 50% inhibitory concentration (IC50) was 1.2 µM in the data set on HaCaT [1], above 30 µM in data set [2] and 2 µM in [4]. The DD in data set [3] amounted to 2.49.
`O=C1c2c(O)cccc2C(Sc2ccccc2O)c2cccc(O)c21` showed an LDH in the data set on HaCaT [8] of 174 mU/mL. Also, the IC50 in the data set with HaCaT [1] is 1.7 µM; in data set [2] it was 30 µM; in [4] it was 5 µM. The DD in data set [3] amounted to 3.7.
The compound `CCCCOC(=O)CCSC1c2cccc(O)c2C(=O)c2c(O)cccc21` yielded a pKa in data set [5] of 5.7. In addition, the half-inhibitory concentration (IC50) came out at 2.3 µM with HaCaT [1], 30 µM in [2] and 30 µM in data set [4]. The DD in data set [3] is 5.38. Besides, the results for the half-life in data set [6] and in data set [7] were 2 h and 11 h, respectively.
In turn, `COC(=O)CCSC1c2cccc(O)c2C(=O)c2c(O)cccc21` showed an LDH in the data set with HaCaT [8] of 133 mU/mL. The values for the IC50 (in the data set on HaCaT [1]; in data set [2]; in [4]) were 1.1 µM, 27 µM and 15 µM, respectively. In addition, the DD in [3] worked out at 5.25.
`O=C1c2c(O)cccc2C(SCCc2ccccc2)c2cccc(O)c21`: the figures for the IC50 (in the data set on HaCaT [1]; in [2]; in [4]) were 4.7 µM, above 30 µM and 30 µM, respectively. Moreover, the half-life in [9] was 4 h; in [10] it was 3 h. Also, the DD in [3] was 2.78.

Usually IC50 stands for the concentration that gives 50% inhibition. Higher therefore signals a need for much substance. One may read the pKa as the negative logarithm of the acid dissociation constant. Lower therefore signals a group that gives up its proton readily. What is called half-life is the time in which the quantity being followed falls by half. Lower therefore signals rapid decline.
